Source: PubChem BioAssay
MT stabilizer: microtubule stabilizers in HeLa cells; % tubulin-high responders, % at 10 µM; HeLa tubulin immunostaining HCS, 24 h; share of cells brighter than vehicle mean+2SD; 200,000 tested, 0.83% active;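 active = plate Z-score above 3 for both tubulin-high and condensed-nucleus cell shares, with cell loss under 80%, at 10 µM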;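 note: anti alpha tubulin signal scored within the nucleus-defined area of each cell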
STAT3 inh: STAT3 signaling inhibition; 190,000 tested, 0.89% active; AID 862; inhibition, % at 5.5 µM; U3A cells, IL-6 STAT3-luciferase reporter, luminescence; host cell line lacks STAT1;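 active = inhibition above the mean inhibition across all screened compounds plus 3 SD, cut at about 44% in these data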
STAT3 activator: activators of IL-6 induced STAT3 signaling; 190,000 tested, 0.91% active; activation (% of control), % at 5.6 µM; U3A cells, IL-6 STAT3-luciferase reporter, luminescence; 100% = signal with IL-6 EC80 alone;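 active = activation above the screen-wide mean of compound activation plus 3 SD, cut at about 130% in these data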
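Material: STAT3-luciferase reporter U3A cells. Controls: IL-6-treated wells, 100% activation. Read-out: % activation versus median of IL-6-stimulated wells. Probe or stimulus: IL-6 stimulus at 33 ng/mL final. Timing: compound 1 h, then IL-6 6 h at 37 °C. Signal: reporter luminescence signal.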
bCat nuc transl: beta-catenin nuclear translocation modulation | 190,000 tested, 0.3% active | HeLa beta-catenin nuclear translocation, immunofluorescence imaging | nuclear translocation activity, % at 5 µM;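 active = nuclear translocation activity above 50% at 5 µM, with a well cell count of 50 or more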;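 note: per-cell ratio of nuclear to cytoplasmic median beta-catenin stain intensity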
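Assay system: human HeLa cells, native beta-catenin; doses: 5 µM primary, 0.02–20 µM confirmation; incubation: compound treatment 24 h, 37°C, 5% CO2; technique: fluorescence imaging of beta-catenin antibody stain plus DAPI; measure: % activation, nuclear-to-cytoplasmic median beta-catenin signal ratio per cell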
STAT1 blocker: reduces IFN-gamma driven STAT1 reporter signal; NIH 3T3 STAT1-luciferase reporter, luminescence; inhibition, % at 5.5 µM; 200,000 tested, 0.35% active; AID 920;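 active = inhibition above a set limit, the mean inhibition across all tested compounds plus 3 SD, cut at about 34% in these data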
A number is an active result; . = inactive; / = no result given. In the library only some 2.4% were active in any assay of this set; here they are far more common.

SMILES | MT stabilizer | STAT3 inh | STAT3 activator | bCat nuc transl | STAT1 blocker
Cc1ccc(C(=O)N/N=C/c2ccc([N+](=O)[O-])s2)cc1 | . | 76.3 | . | . | 80.1
Brc1ccc(-c2ncc3ccccn23)cc1 | / | / | / | . | /
CCc1cc(=O)[nH]c(-n2[nH]c(-c3ccccc3)cc2=O)n1 | . | . | . | . | .
COc1ccccc1C(=O)Nc1ccc2c(c1)OCCO2 | . | . | . | / | .
S=C(Nc1ccccc1)N1CCn2c1nc1ccccc12 | . | . | . | . | .
O=C(O)Cc1csc(-c2cccc(F)c2)n1 | . | . | . | . | .
COCCn1c(C)cc(C(=O)CSc2nnc(C)s2)c1C | . | 92 | . | . | 39
CCCCn1cnc2c([nH]c3ccccc32)c1=O | . | . | . | . | .
Cc1nc(C)c(-c2csc(Nc3cccc(O)c3)n2)s1 | . | . | . | . | .
CCc1ccc(C(=O)COC(=O)c2cncc(Br)c2)cc1 | . | . | . | . | .
Clc1ccc(-n2ncc3c(NCCCn4ccnc4)ncnc32)cc1 | . | . | . | . | .
CCC/C(O)=C1\C(=O)CC(C)(C)CC1=Nc1ccc(OC)cc1OC | . | . | . | 76 | .
O=C(NC(=S)Nc1ccc(Cl)cn1)c1cccs1 | . | . | 151 | . | .
COc1cc(OC)cc(-c2nc3ccccc3c(=O)o2)c1 | . | . | . | . | .
C=CCNc1nc(-c2sc(NC(=O)CC)nc2C)cs1 | . | . | 135 | . | .
COc1ccc2c(c1)NC(c1ccc(N(C)C)cc1)c1cccn1-2 (stereo unspecified) | / | / | / | . | /
COc1ccc(CN2C=C3C(=O)C(C)(OC(=O)C4CCCC4)C(=O)C=C3C=C2c2ccsc2)cc1 (stereo unspecified) | / | / | / | 50 | /
O=c1[nH]c(Cc2ccccc2)nc2c1oc1ccccc12 | . | . | . | . | .
Cc1ccc(Nc2cc(C)nc(NCc3ccccc3)n2)cc1 | 30 | . | . | . | .
O=C(Nc1cccc(C(=O)O)c1)Nc1ccccc1Cl | . | 89.2 | . | . | 79.4
CCOC(=O)c1sc(NC(=O)C2CCC2)cc1C | . | . | . | . | .
Clc1ccc(CO/N=C/c2cccs2)cc1 | / | / | / | . | /
CCOC(=O)N1CCC(N2C(=O)c3ccccc3C2Nc2ccc(S(=O)(=O)N3CCCCC3)cc2)CC1 (stereo unspecified) | . | . | . | . | .
Cc1cccc(CN2C(=O)c3ccccc3Sc3ccc(C(=O)O)cc32)c1 | / | / | / | . | /
CN(C)c1ccc(/C=C/C(=O)c2cccc(Br)c2)cc1 | 14 | . | . | . | .
SMILES | MT stabilizer | STAT3 inh | STAT3 activator | bCat nuc transl | STAT1 blocker
Cc1ccc2c(c1)C=CC(C)N2C(=O)c1ccccc1 (stereo unspecified) | . | . | . | . | .
CCOC(=O)c1[nH]c2c(c1C)C(=O)CC(c1ccco1)C2 (stereo unspecified) | . | . | . | 118 | .
CSc1nc2ccccc2cc1/C=C(\C#N)c1cccc(Cl)c1 | 34 | . | . | . | .
Nc1nn(-c2ccccc2)c(N)c1N=Nc1ccccc1F | 26 | . | . | . | .
Cc1ccc2c(c1)C(O)(c1c(C)[nH]c3ccccc13)C(=O)N2 (stereo unspecified) | . | . | 134 | . | .
Nc1ccc(Oc2cccc(Oc3ccc(N)cc3)c2)cc1 | . | 51 | . | . | 39
CCn1c2ccccc2c2cc(NC(=O)c3cccc(OC)c3OC)ccc21 | . | . | . | . | .
O=C(Nc1ccccc1)Nc1ccccc1C(=O)NCCCN1CCOCC1 | / | / | / | . | /
Cc1ccc2c(c1)C=CC(C#N)N2C(=O)c1ccccc1 (stereo unspecified) | 33 | . | . | 56 | .
Cc1c(C(=O)OCc2ccccc2)[nH]c2c1C(=O)CC(c1ccco1)C2 (stereo unspecified) | . | . | . | 120 | .
C/C(CCC(C)C)=N\NC(=S)NCc1ccccc1 | . | . | . | . | .
Cc1cccc2cc(CNCc3ccccc3)c(Cl)nc12 | . | . | . | . | .
COc1ccccc1C(=O)NNC(=O)c1nn(Cc2ccccc2)c(=O)c2ccccc12 | . | . | 135 | . | .
NNc1nc2c(-c3ccc(F)cc3)nnn2c2ccccc12 | . | . | . | . | .
COc1ccc(Cl)cc1NC(=O)CN(C)CC(=O)Nc1ccccc1N1CCOCC1 | 22 | . | . | 86 | .
CC(NC(=O)CCl)c1ccc(Cl)c(Cl)c1 (stereo unspecified) | . | . | . | . | .
CCNC(=S)N1CCC(C(N)=O)CC1 | / | / | / | . | /
Cc1cc(C)c2c(N)c(C(=O)Nc3nccs3)sc2n1 | . | 58 | . | . | 48
O=C1CN(C(=O)COc2cccc(F)c2)c2ccccc2N1 | . | . | . | . | .
O=C(COC(=O)c1ccccc1)NCCC1=CCCCC1 | . | . | . | . | .
Brc1ccc(CSc2nnc(-c3ccccn3)n2Cc2ccco2)cc1 | . | . | . | 100 | .
N#CC1=C(N)Oc2cc(O)ccc2C1c1cccs1 (stereo unspecified) | . | . | . | . | .
COc1ccc(C(=O)c2cc([N+](=O)[O-])ccc2N2CCCC2)cc1 | 19.8 | . | . | . | .
CCSc1nc2c([nH]c3ccccc32)c(=O)n1C | . | . | . | / | .
COC(=O)CC/C(O)=C1\C(=O)CC(C)(C)CC1=Nc1ccccc1OC | 17 | . | . | . | .
SMILES | MT stabilizer | STAT3 inh | STAT3 activator | bCat nuc transl | STAT1 blocker
Cc1cc(Cl)n2c(nc3ccccc32)c1C#N | . | . | . | 106.5 | .
CCc1ccc(S(=O)(=O)/N=C2\C=CC(=O)c3ccccc32)cc1 | . | . | 144.8 | . | .
C(=C\c1ccccc1)/CSc1nnc(-c2ccccc2)n1Cc1ccco1 | 23 | . | . | 141 | .
c1ccc(-c2cn(-c3ccccc3)c3[n+]2CCCS3)cc1 | / | / | / | . | /
CCc1ccc(S(=O)(=O)ON2C(=O)c3ccccc3C2=O)cc1 | . | . | . | . | .
c1ccc2c(CCNc3ncnc4nc[nH]c34)c[nH]c2c1 | 17 | . | . | . | .
COc1ccc(/C=C(\C#N)C(=O)OCC(=O)Nc2c(C)cccc2C(C)C)cc1 | . | . | . | . | .
COc1ccc(C2CC(=O)c3cnn(-c4nc(C)cc(C)n4)c3C2)cc1 (stereo unspecified) | 40 | . | . | . | .
Cc1ccc2nc(-c3ccccc3)cn2c1 | . | 103 | . | . | 84
O=C(Nc1ccc2c(c1)OCCO2)c1ccc2nccnc2c1 | . | 50 | . | . | .
O=C1NC(c2ccccc2)Nc2c1sc(=S)n2-c1ccccc1 (stereo unspecified) | . | . | . | . | .
COc1cc(OC)cc(-c2nc3cc(C)ccc3o2)c1 | . | . | 171 | / | .
COc1ccccc1N1CCN(C(=O)c2c(-c3ccccc3)noc2C)CC1 | 28 | . | . | 126 | .
